The source of these data is ChEMBL document CHEMBL1153999, “5,6-Diarylanthranilo-1,3-dinitriles as a new class of antihyperglycemic agents” (Bioorg Med Chem Lett, 2009).

≈ marks a conversion by molar mass, not a printed value. Calls of active or inactive are those of the source. The rule behind the calls is not given here.

Data set [1] addresses Maltase-glucoamylase (Homo sapiens) (UniProt O43451). In words: Inhibition of alpha-glucosidase at 100 uM. The essentials:
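Purified α-glucosidase (0.1 mg/mL) was assayed in 67 mM sodium phosphate (pH 6.8) with 1.0 mg/mL glutathione, 1 mL. The reaction was started with 3.0 mg/mL pNPG and followed at 405 nm every 30 s for 3 min.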

The target in data set [2] is T1, Tyrosine-protein phosphatase non-receptor type 1 (Homo sapiens) (UniProt P18031).
T1 sequence (whole entry): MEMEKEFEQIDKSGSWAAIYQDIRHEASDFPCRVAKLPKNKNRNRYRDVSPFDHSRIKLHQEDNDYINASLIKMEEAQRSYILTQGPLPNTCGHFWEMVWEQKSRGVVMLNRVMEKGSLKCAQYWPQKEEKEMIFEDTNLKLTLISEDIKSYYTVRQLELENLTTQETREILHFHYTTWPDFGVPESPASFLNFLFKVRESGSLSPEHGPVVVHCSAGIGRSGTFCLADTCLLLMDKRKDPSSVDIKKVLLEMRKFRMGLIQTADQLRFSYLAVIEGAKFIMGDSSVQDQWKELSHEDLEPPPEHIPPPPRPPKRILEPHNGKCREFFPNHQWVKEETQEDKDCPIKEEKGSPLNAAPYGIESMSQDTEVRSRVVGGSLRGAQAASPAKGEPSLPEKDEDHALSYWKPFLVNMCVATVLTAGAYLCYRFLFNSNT
The experiment in a line: Inhibition of PTP1B at 100 uM. In a few lines:
(§1)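 The PTP-1B assay used 10 mM pNPP in 50 mM HEPES (pH 7.0) with 1 mM DTT and 2 mM EDTA, 1.0 mL, 37 °C for 30 min. It was stopped with 0.1 N NaOH and read at 410 nm. p-Nitrophenolate was calculated with ε 1.78 × 10⁴ M⁻¹ cm⁻¹. Sodium vanadate was the reference.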

Data set [3] concerns the target T2, Glucose-6-phosphatase catalytic subunit 1 (Homo sapiens) (UniProt P35575).
T2 sequence (whole entry): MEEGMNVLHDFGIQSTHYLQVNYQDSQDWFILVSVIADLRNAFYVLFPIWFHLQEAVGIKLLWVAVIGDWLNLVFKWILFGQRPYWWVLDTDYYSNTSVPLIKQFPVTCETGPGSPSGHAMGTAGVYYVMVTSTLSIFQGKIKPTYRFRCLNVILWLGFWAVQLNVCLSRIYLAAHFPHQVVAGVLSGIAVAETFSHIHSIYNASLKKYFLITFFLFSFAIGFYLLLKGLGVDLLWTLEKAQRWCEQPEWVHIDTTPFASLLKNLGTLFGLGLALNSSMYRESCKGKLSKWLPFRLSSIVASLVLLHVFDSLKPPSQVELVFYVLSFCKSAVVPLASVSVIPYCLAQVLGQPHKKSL
In words: Inhibition of glucose-6-phosphatase at 100 uM. The essentials: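 Compound was preincubated 10 min with glucose-6-phosphatase in 1.0 mL of 0.3 M citrate (pH 6.0), 28 mM EDTA, 14 mM NaF and 200 mM glucose-6-phosphate. The mixture was incubated 30 min at 37 °C and stopped with 10% TCA. Released Pi in the supernatant was measured by Taussky–Shorr; activity is µmol Pi/min/mg protein.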

Data set [4] relates to Glycogen phosphorylase. In words: Inhibition of glycogen phosphorylase at 100 uM.
Data set [5] addresses Glycogen phosphorylase. In words: Inhibition of glycogen phosphorylase.
The subject of data set [6] is Rattus norvegicus. In words: Antihyperglycemic activity in Sprague-Dawley rat assessed as inhibition of streptozotocin-induced increase in blood glucose level at 100 mg/kg, po after 5 hrs. Format: functional. Also on record: scale not given: the % may be the effect or the level left. In a few lines:
(§2)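 Overnight-fasted male Sprague–Dawley rats were made diabetic with streptozotocin 60 mg/kg ip in 100 mM citrate (pH 4.5). Rats with glucose >10 mM at 48 h and a baseline of 140–270 mg/dL were used, 5 per group. Test suspension or 1% gum acacia vehicle was given orally, then sucrose 2.5 g/kg orally 30 min later. Glucose was read at 30–1440 min; % activity is from AUC versus vehicle (Dunnett test).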

Data set [7] has as its system Rattus norvegicus. The experiment in a line: Antihyperglycemic activity in Sprague-Dawley rat assessed as inhibition of streptozotocin-induced increase in blood glucose level at 100 mg/kg, po after 24 hrs. It is filed as functional. Also on record: scale not given: the % may be the effect or the level left. In a few lines:
as §2

The nature of data set [8]: Solubility in triple distilled water. It is filed as physicochemical.
The subject of data set [9] is Rattus norvegicus. The experiment in a line: Toxicity in Sprague-Dawley rat up to 250 mg/kg, po. It is filed as organism-based. Also on record: dose 250 mg/kg, route oral. Conditions: in vivo.
For data set [10], the target named is T3, Tyrosine-protein phosphatase non-receptor type 1 (Homo sapiens, UniProt P18031).
T3 sequence (P18031 whole entry): T1 sequence (whole entry)
In words: Inhibition of PTP1B. In a few lines:
as §1

Sequence of Maltase-glucoamylase (Homo sapiens) (O43451 whole entry, looked up): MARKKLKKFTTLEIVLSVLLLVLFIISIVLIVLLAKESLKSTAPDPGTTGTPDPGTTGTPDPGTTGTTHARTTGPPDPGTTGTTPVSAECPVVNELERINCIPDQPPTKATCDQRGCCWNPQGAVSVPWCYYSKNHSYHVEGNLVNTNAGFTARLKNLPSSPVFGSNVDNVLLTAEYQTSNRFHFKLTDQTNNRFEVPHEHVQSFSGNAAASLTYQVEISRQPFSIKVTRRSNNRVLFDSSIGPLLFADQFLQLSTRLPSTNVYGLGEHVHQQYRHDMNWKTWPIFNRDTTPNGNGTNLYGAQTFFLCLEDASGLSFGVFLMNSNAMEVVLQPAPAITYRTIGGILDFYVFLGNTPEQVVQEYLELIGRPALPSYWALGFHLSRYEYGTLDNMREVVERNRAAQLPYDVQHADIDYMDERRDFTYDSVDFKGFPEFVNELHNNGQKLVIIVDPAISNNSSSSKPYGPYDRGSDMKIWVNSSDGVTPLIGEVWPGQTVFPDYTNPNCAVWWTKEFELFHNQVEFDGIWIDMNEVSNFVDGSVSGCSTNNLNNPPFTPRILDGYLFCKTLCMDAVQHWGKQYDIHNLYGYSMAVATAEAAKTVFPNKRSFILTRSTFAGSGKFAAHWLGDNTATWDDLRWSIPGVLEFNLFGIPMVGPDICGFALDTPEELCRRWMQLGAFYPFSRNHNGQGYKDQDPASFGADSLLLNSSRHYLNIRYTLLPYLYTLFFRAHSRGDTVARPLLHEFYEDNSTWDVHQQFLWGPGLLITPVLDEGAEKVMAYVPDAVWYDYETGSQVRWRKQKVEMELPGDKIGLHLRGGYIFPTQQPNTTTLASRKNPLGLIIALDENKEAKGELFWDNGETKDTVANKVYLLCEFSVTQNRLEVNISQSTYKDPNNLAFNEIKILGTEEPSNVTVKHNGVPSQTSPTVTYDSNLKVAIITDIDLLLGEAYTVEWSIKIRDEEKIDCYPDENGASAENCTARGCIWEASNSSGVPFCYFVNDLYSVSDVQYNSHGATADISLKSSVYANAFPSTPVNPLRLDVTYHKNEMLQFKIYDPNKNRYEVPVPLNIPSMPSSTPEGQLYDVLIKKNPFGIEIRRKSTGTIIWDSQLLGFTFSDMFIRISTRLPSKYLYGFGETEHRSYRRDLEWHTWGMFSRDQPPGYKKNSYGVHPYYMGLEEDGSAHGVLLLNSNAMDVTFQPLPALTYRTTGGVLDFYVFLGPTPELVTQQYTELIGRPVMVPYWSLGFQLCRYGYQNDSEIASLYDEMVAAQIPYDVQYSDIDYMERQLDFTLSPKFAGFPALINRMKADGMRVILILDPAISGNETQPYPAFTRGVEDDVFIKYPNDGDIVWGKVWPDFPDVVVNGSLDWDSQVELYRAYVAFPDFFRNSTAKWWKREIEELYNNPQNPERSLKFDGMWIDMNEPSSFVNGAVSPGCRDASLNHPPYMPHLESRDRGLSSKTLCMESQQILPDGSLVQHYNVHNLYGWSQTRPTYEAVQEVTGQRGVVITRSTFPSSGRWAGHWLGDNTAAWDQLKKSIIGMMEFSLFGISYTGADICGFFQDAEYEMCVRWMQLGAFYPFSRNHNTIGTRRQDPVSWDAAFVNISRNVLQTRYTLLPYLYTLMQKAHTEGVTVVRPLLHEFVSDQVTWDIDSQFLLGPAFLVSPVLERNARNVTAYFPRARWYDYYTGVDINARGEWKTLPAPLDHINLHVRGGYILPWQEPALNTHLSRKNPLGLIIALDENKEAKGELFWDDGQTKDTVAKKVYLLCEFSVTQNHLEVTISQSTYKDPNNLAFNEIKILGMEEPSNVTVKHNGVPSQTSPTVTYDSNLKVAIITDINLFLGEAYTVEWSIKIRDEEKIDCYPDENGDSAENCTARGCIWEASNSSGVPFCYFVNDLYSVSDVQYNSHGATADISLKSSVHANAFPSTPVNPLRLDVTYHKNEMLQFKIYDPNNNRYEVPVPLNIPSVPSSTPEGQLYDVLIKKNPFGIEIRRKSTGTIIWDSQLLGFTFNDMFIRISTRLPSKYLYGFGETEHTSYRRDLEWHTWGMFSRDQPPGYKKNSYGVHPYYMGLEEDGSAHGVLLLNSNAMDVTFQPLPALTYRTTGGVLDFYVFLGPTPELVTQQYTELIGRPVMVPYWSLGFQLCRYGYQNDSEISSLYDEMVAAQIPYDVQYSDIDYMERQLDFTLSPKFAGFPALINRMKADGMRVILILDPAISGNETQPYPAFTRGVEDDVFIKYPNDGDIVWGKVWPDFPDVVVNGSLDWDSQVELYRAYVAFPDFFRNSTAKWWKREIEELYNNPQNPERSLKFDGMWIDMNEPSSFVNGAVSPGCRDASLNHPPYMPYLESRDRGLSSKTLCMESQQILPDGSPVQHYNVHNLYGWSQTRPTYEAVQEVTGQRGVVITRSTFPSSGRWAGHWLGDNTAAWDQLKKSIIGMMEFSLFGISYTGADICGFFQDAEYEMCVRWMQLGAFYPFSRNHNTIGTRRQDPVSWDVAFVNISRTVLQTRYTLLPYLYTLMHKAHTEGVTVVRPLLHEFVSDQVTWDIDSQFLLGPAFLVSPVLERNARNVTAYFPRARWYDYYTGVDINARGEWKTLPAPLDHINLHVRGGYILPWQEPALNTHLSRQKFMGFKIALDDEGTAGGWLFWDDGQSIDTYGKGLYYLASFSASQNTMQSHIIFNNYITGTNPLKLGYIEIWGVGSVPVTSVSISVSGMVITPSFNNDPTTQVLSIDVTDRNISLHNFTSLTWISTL

For the molecule `CSc1c(C#N)c(N)c(C#N)c(C)c1-c1ccc(F)cc1`, the inhibition is 17.3% in data set [1], 3.6% in data set [2], 41.8% in [3] and 5% with Glycogen phosphorylase [4].
`Cc1c(-c2ccccc2)c(C#N)c(N)c(C#N)c1N1CCC(C)CC1`: the inhibition result in data set [2] is “inactive”. In addition, the values for the inhibition (in [3]; with Glycogen phosphorylase [4]) were 10.9% and 2.3%, respectively.
On to `COc1ccc(-c2c(C#N)c(N)c(C#N)c(SC)c2-c2ccc(F)cc2)c(OC)c1`, for which the inhibition in [1] came out at 11.5%; in [2], 28.2%; in [3] it was 1.9%; in the data set on Glycogen phosphorylase [4], 74.3%. Further, 79 µM corresponded to half-maximal inhibition against Glycogen phosphorylase [5] (IC50).
With `COc1ccc(-c2c(C#N)c(N)c(C#N)c(SC)c2-c2ccc(OC)c(OC)c2)cc1`, the inhibition in [1] was found to be 25.9%; in data set [2], 30.7%; in [3], 0.3%; in the data set with Glycogen phosphorylase [4], 13.8%.
As for `CSc1c(C#N)c(N)c(C#N)c(Cc2ccccc2)c1-c1ccccc1`, the inhibition was 24.5% in [3] and 11.6% in the data set with Glycogen phosphorylase [4].
Turning to `CN(C)C(=N)NC(=N)N` [METFORMIN], the Activity came out at 20.9% in the data set on Rattus norvegicus [6] and 21.9% with Rattus norvegicus [7].
In data set [8], `CSc1c(C#N)c(N)c(C#N)c(-c2ccccc2)c1-c1ccccc1` registered a solubility of 0.13 µg/mL (≈ 0.381 µM). In addition, the values for the Activity result in the data set with Rattus norvegicus [9], with Rattus norvegicus [6] and with Rattus norvegicus [7] were “Non-toxic”, 24.1% and 28.1%, respectively. In addition, the inhibition was found to be 10.5% in data set [1], 81.6% in data set [2] and 7.4% in [3]. In data set [10], this molecule came in with an IC50 of 58 µM. The inhibition result in the data set on Glycogen phosphorylase [4] was “inactive”.
Take `CSc1c(C)c(-c2ccc(Cl)cc2)c(C#N)c(N)c1C#N`: the inhibition in data set [1] worked out at 6.7%; in [2], 7.3%; in [3], 19.3%; in the data set with Glycogen phosphorylase [4], 12.5%.
With `Cc1c(-c2ccccc2)c(C#N)c(N)c(C#N)c1N1CCCCC1`, the inhibition in [2] was 31.1%; in data set [3], 38.2%; in the data set on Glycogen phosphorylase [4] it was 4.7%.
Turning to `COc1ccc(-c2c(C)c(C#N)c(N)c(C#N)c2SC)cc1OC`, the inhibition in data set [1] was determined as 6.7%; in [2], 0%; in data set [3], 6.1%; in the data set on Glycogen phosphorylase [4], 10%.
With `COc1ccc(-c2c(C#N)c(N)c(C#N)c(SC)c2-c2ccc(OC)cc2)cc1`, the Activity result in the data set on Rattus norvegicus [9] is “Non-toxic”; with Rattus norvegicus [6], 17.5%; with Rattus norvegicus [7], 17.6%. Also, the inhibition worked out at 14.4% in data set [1], 76.9% in data set [2], 5.5% in data set [3] and 6.9% in the data set with Glycogen phosphorylase [4]. In data set [10], this molecule gave a concentration for half-maximal inhibition (IC50) of 72 µM.
For the molecule `COc1ccc(-c2c(C)c(SC)c(C#N)c(N)c2C#N)cc1`, the inhibition in data set [1] came to 17.3%; in [2] it was 0%; in [3], 12.3%; in the data set with Glycogen phosphorylase [4], 37.5%.
For the molecule `CSc1c(C#N)c(N)c(C#N)c(C)c1-c1ccccc1F`, in data set [1], the inhibition entry was “inactive”. For the same molecule, the inhibition turned out to be 40.2% in [2], 8.2% in data set [3] and 20% with Glycogen phosphorylase [4].
For `COc1ccc(-c2c(C#N)c(N)c(C#N)c(SC)c2-c2ccc(F)cc2)cc1`, the values for the inhibition in [1], in [2] and in data set [3] were 13.4%, 48.8% and 5.5%, respectively. Also, the results for the Activity in the data set with Rattus norvegicus [6] and in the data set on Rattus norvegicus [7] were 22.1% and 25.2%, respectively. Further, in the data set with Glycogen phosphorylase [4], the inhibition entry was “inactive”.
For `COc1ccc(-c2c(C)c(N3CCCCC3)c(C#N)c(N)c2C#N)cc1`, the inhibition entry in data set [2] is “inactive”. The inhibition was determined as 33.3% in data set [3] and 15.7% in the data set with Glycogen phosphorylase [4].
Take `CSc1c(C#N)c(N)c(C#N)c(C)c1-c1ccc(C(F)(F)F)cc1`: the inhibition in [1] came to 22.1%; in data set [2], 58.5%; in data set [3] it was 14.4%; with Glycogen phosphorylase [4], 55%.
In the same order, the values of `CSc1c(C)c(-c2ccccc2)c(C#N)c(N)c1C#N` are 6.7%, “inactive”, 0.96% and 45%.
Regarding `COc1ccc(-c2c(C)c(C#N)c(N)c(C#N)c2SC)c(OC)c1`, the inhibition was 10.5% in [1], 25.6% in data set [2], 0.08% in data set [3] and 50% with Glycogen phosphorylase [4].
Consider `COc1ccc(-c2c(C#N)c(N)c(C#N)c(SC)c2-c2ccccc2)cc1`, for which the Activity result with Rattus norvegicus [9] is given as “Non-toxic”; in the data set with Rattus norvegicus [6], 26.5%; in the data set with Rattus norvegicus [7], 36.9%. The inhibition turned out to be 5.7% in [1], 61.5% in data set [2], 6.8% in [3] and 37.9% in the data set with Glycogen phosphorylase [4]. This molecule also displayed an IC50 in data set [10] of 86 µM.
